Reference: ChEMBL document CHEMBL3992522, “Antileishmanial Activity of Pyrazolopyridine Derivatives and Their Potential as an Adjunct Therapy with Miltefosine” (J Med Chem, 2017)
Activity calls are given as the source filed them. The calls are words filed in the database; no cut-off is given here.

Key:
Leishmania donovani [1] = assay: Antileishmanial activity against Leishmania donovani MHOM/IN/80/DD8 amastigote forms harboring luciferase gene infected in mouse J774 cells at 50 uM up to 72 hrs by Giemsa staining based assay relative to control; assay type: functional; conditions: MHOM/IN/80/DD8, J774, 72 h
In short: (§1)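 J774 macrophages in chamber slides infected with Dd8 promastigotes (1:10 cell:parasite in methods; 1:8 in legend) for 24 h, then treated 48 and 72 h. Cells methanol-fixed, stained with 20% Giemsa. Amastigotes per 100 macrophages counted against untreated infected controls.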

Mus musculus [2] = assay: Toxicity in Balb/c mouse infected with Leishmania donovani amastigote forms assessed as changes in body weight at 12.5 to 200 mg/kg, ip administered for 5 consecutive days; assay type: organism-based; conditions: in vivo
In short: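 L. donovani-infected BALB/c mice (15-day infection, 5 per group) dosed for five consecutive days: test compound 12.5–200 mg/kg i.p. in 8% DMSO, miltefosine orally in TDW, alone or in combination. Body weight followed after treatment.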

Leishmania donovani [3] = assay: Antileishmanial activity against Leishmania donovani amastigote forms infected in Balb/c mouse assessed as inhibition of parasitic burden in spleen at 25 mg/kg, ip administered for 5 consecutive days measured on day 7 post last treatment by Giemsa staining based assay relative to control; conditions: 168 h
Mus musculus [4] = assay: Increase in IL-12 level in Balb/c mouse splenocytes infected with Leishmania donovani amastigote forms at 25 mg/kg, ip co-treated with 5 mg/kg, po miltefosine administered for 5 consecutive days measured on day 4 post last treatment by sandwich ELISA relative to control; assay type: functional
In short: (§2)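 Splenocytes (2×10^6) from treated infected BALB/c mice taken on day 4 or 7 post-treatment. Cultured in phenol-red-free RPMI 1640 with 5 μg/mL soluble L. donovani antigen for 72 h at 37 °C, 5% CO2. Supernatant cytokines measured by sandwich ELISA against a standard curve. Mean ± SD, n = 5 mice per group, three independent experiments.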

[5] = Elimination rate constant in Swiss mouse at 50 mg/kg, po by LC-MS/MS analysis; assay type: ADME, organism-based; conditions: in vivo
Leishmania donovani [6] = assay: Antileishmanial activity against Leishmania donovani MHOM/IN/80/DD8 amastigote forms harboring luciferase gene infected in mouse J774 cells at 4.05 uM up to 72 hrs by Giemsa staining based assay relative to control; assay type: functional; conditions: MHOM/IN/80/DD8, J774, 72 h; in short: as §1
[7] = Apparent volume of distribution in Swiss mouse at 50 mg/kg, po by LC-MS/MS analysis; assay type: ADME, organism-based; conditions: in vivo
Leishmania donovani [8] = assay: Induction of apoptosis in Leishmania donovani MHOM/IN/80/DD8 promastigote forms assessed as late apoptotic cells at 50 uM after 48 hrs by Annexin V-FITC/propidium iodide staining based flow cytometry (reference value: 0.86%); assay type: functional
Leishmania donovani [9] = assay: Induction of apoptosis in Leishmania donovani MHOM/IN/80/DD8 promastigote forms assessed as early apoptotic cells at IC50 after 48 hrs by Annexin V-FITC/propidium iodide staining based flow cytometry (reference value: 7.41%); assay type: functional
[10] = Selectivity index, ratio of CC50 for African green monkey Vero cells to IC50 for Leishmania donovani MHOM/IN/80/DD8 amastigote forms infected in mouse J774 cells; assay type: toxicity, cell-based; conditions: read-out: Ratio CC50/IC50
In short: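 CC50: Vero or J774 cells (1×10^5/well) exposed 72 h to seven two-fold dilutions, 500–7.81 μM; MTT 2 h at 37 °C, formazan in DMSO read at 540 nm. IC50: luciferase-expressing Dd8 amastigotes in J774 macrophages (1:8), 72 h, luminescence, four-parameter Hill fit. SI = CC50/IC50, IC50 mean of three experiments.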

Leishmania donovani [11] = assay: Antileishmanial activity against Leishmania donovani amastigote forms infected in Balb/c mouse assessed as reduction in spleen weight at 12.5 to 200 mg/kg, ip administered for 5 consecutive days; assay type: functional, organism-based
Mus musculus [12] = assay: Decrease in IL-10 level in Balb/c mouse splenocytes infected with Leishmania donovani amastigote forms at 25 mg/kg, ip co-treated with 5 mg/kg, po miltefosine administered for 5 consecutive days measured on day 7 post last treatment by sandwich ELISA relative to control; assay type: functional; in short: as §2
Leishmania donovani [13] = assay: Antileishmanial activity against Leishmania donovani amastigote forms infected in Balb/c mouse assessed as inhibition of parasitic burden in liver at 50 mg/kg, ip administered for 5 consecutive days measured 1 week post last treatment by Giemsa staining based assay relative to control; assay type: functional; conditions: 168 h
[14] = Cytotoxicity against African green monkey Vero cells assessed as reduction in cell viability after 72 hrs by MTT assay; assay type: cell-based; conditions: chlorocebus sabaeus
In short: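 Vero and J774 cells seeded at 1×10^5 per well for 24 h, then exposed 72 h to seven two-fold dilutions from 500 to 7.81 μM. MTT solution (5 mg/mL stock) added for 2 h at 37 °C, formazan dissolved in DMSO and read at 540 nm. CC50 derived by the Huber and Koella method.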

[15] = AUC (0 to infinity) in Swiss mouse at 50 mg/kg, po by LC-MS/MS analysis; assay type: ADME, organism-based; design: dose 50 mg/kg, route oral, time infinity; conditions: in vivo
Leishmania donovani [16] = assay: Induction of apoptosis in Leishmania donovani MHOM/IN/80/DD8 promastigote forms assessed as DNA fragmentation at 50 uM after 48 hrs by propidium iodide staining based TUNEL assay; assay type: functional
In short: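 DNA fragmentation detected by TUNEL under fluorescence and phase-contrast microscopy, with counts of TUNEL-positive cells; three independent experiments.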

Mus musculus [17] = assay: Increase in iNOS mRNA expression level in Balb/c mouse splenocytes infected with Leishmania donovani amastigote forms at 25 mg/kg, ip cotreated with 5 mg/kg, po miltefosine for 5 consecutive days measured on day 7 post last treatment by RT-PCR assay relative to control; assay type: functional
In short: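 Infected BALB/c mice dosed for 5 consecutive days (test compound i.p. in 8% DMSO, miltefosine oral), n = 5 per group; splenocytes taken day 4 and day 7 post-treatment. Total RNA extracted and iNOS mRNA quantified by real-time PCR, normalized to mouse β-actin, expressed as fold change over uninfected controls.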

Liver = assay: Intrinsic clearance in mouse liver S9 fractions assessed per mg protein at 1 mM in presence of NADPH by HPLC method; assay type: ADME; conditions: s9, 1000 µM
Mus musculus [18] = assay: Decrease in IL-10 level in Balb/c mouse splenocytes infected with Leishmania donovani amastigote forms at 25 mg/kg, ip co-treated with 5 mg/kg, po miltefosine administered for 5 consecutive days measured on day 4 post last treatment by sandwich ELISA relative to control; assay type: functional; in short: as §2
[19] = Half life in Swiss mouse at 50 mg/kg, po by LC-MS/MS analysis; assay type: ADME, organism-based; conditions: in vivo
Mus musculus [20] = assay: Toxicity in Balb/c mouse infected with Leishmania donovani amastigote forms assessed as changes in body weight at 12.5 to 200 mg/kg, ip co-treated with 5 to 25 mg/kg, po miltefosine for 5 consecutive days; assay type: organism-based; conditions: in vivo
Leishmania donovani [21] = assay: Antileishmanial activity against Leishmania donovani amastigote forms infected in Balb/c mouse assessed as inhibition of parasitic burden in liver at 50 mg/kg, ip administered for 5 consecutive days measured on day 7 post last treatment by Giemsa staining based assay relative to control; assay type: functional; conditions: 168 h
[22] = Cytotoxicity against African green monkey Vero cells assessed as cell viability up to 200 uM after 72 hrs by MTT assay relative to control; assay type: cell-based; conditions: chlorocebus sabaeus, read-out: Activity

Which results are given for `COc1ccc(C2C3=C(CCC3=O)Nc3c2c(-c2c[nH]c4ccccc24)nn3-c2ccc(Cl)c(Cl)c2)cc1OC` (stereo not drawn)?
inhibition at 50 µM (Leishmania donovani [1]): > 93%; Activity (Mus musculus [2]): Non-Toxic; inhibition in vivo at 25 mg/kg (Leishmania donovani [3]): > 59%; fold change (FC) (Mus musculus [4]): 12.7; k el [5]: 3.89e-05 s⁻¹; inhibition at 4.05 µM (Leishmania donovani [6]): > 93%; Vd/F [7]: 19.6 L/kg; Activity (Leishmania donovani [8]): 54.2%; Activity (Leishmania donovani [9]): 17.2%; selectivity ratio [10]: 108; Activity (Leishmania donovani [11]): Active; inhibition (INH) (Mus musculus [12]): 94%; inhibition in vivo at 50 mg/kg (Leishmania donovani [13]): > 93%; CC50 at 72 h [14]: 438 µM; AUC(0-inf) [15]: 31.7 µM·h; Activity (Leishmania donovani [16]): Active; fold change (FC) (Mus musculus [17]): 8.5; CLH (Liver): 27.47 µL/min; inhibition (INH) (Mus musculus [18]): 91%; half-life [19]: 4.81 h; Activity (Mus musculus [20]): Non-Toxic; inhibition in vivo at 50 mg/kg (Leishmania donovani [21]): > 93%; viability at 72 h [22]: > 95%
